E coli WT exp: growth inhibitors of wild-type E. coli, primary screen, strain BW25113, expanded library, OD600; AID 710, 2007; OD600 absorbance; 98,000 compounds, 0.15% hits; growth inhibition, % at 100 µM;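 active means growth inhibition above about 50% at one test dose, limit read from the data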;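 further: growth measured after 20 h incubation at 37 °C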
CYP2C9 inhib: blockers of cytochrome P450 2C9 activity – biochemical, luminescence, ADME assay, primary screen. CYP2C9 Supersomes, luciferin-H conversion. inhibition, % at 5 µM. AID 777, 2007. 96,000 compounds, 20% hits;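 active means blocking of liver enzyme CYP2C9 beyond about 50% at 5 µM, limit read from the data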
Ecoli tolC: growth inhibitors of E. coli tolC mutant, primary screen, strain BW25113 ΔtolC::kan, 384-well; OD615; growth inhibition, % at 10 µM (by protocol); 65,000 compounds, 2.2% hits; AID 573, 2007;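 active means growth inhibition at or above a cutoff equal to the mean over every tested compound plus 3 SD, cut at about 60% in these data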;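 further: growth measured after 20 h incubation at 37 °C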
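Test system: tolC-deleted E. coli BW25113; medium: LB with kanamycin 50 µg/mL; compound: single-point testing at 10 µM; incubation: 20 h compound exposure of bacteria at 37 °C; signal: OD at 615 nm; evaluation: growth inhibition in percent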
CYP2C19 act: human CYP2C19 activators, primary screen, biochemical, luminescence; Cytochrome P450 2C19 (Homo sapiens), P33261; recombinant CYP2C19, luciferin-H EGE luminescence; hits give high values; 0 = fully inhibited enzyme, 1 = untreated enzyme; activation factor at 5 µM; 96,000 tested, under 10 active; AID 1025, 2008;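 active means activation factor of at least 2 at 5 µM in the primary screen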
Target sequence (P33261 whole entry, looked up): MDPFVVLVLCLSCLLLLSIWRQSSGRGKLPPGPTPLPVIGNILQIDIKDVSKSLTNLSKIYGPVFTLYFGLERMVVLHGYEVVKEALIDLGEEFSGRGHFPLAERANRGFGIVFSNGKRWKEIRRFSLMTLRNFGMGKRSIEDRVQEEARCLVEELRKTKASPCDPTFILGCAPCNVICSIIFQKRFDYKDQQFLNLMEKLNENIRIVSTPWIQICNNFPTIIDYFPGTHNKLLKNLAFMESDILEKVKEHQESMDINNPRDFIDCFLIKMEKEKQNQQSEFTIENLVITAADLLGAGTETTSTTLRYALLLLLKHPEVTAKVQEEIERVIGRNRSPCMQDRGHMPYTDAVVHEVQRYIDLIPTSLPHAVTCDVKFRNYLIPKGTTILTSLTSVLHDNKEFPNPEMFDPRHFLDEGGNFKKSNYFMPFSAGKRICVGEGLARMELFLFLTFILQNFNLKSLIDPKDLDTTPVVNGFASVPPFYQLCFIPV
CYP2C9 activ: human CYP2C9 activators, primary screen, biochemical, luminescence; 96,000 compounds, 1.4% hits; recombinant CYP2C9, luciferin-H conversion; hits give high values; factor 1 = untreated enzyme, 0 = blocked; activation factor at 5 µM; AID 1024, 2008; Cytochrome P450 2C9 (Homo sapiens), P11712;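 active means activation factor of 2 or more for CYP2C9 at a 5 µM dose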
CYP2C19 inhib: blockers of cytochrome P450 2C19 activity – biochemical, luminescence, ADME assay, primary screen | 96,000 compounds, 21% hits | P33261 | inhibition, % at 5 µM | CYP2C19 Supersomes, luciferin-H EGE luminescence, 30 min;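 active means CYP2C19 inhibition above a set limit at 5 µM in the primary screen, cut at about 50% in these data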
Numbers stand for hits; . = inactive; / = not tested or not shown. A selection: hits, their analogues and other compounds. The true share with any hit is near 29%.

SMILES	E coli WT exp	CYP2C9 inhib	Ecoli tolC	CYP2C19 act	CYP2C9 activ	CYP2C19 inhib
O=c1[nH]c(CN2CCN(C/C=C/c3ccccc3)CC2)nc2cc(Cl)ccc12	.	.	.	.	.	.
CCC(C)OC(=O)c1[nH]c2c(c1C)C(=O)CC(c1ccc(N(C)C)cc1)C2 (stereo not given)	.	53	.	.	.	68
CCn1c(CSc2nc3ccccc3s2)nnc1SCC(=O)NCC(=O)OC	.	.	/	.	.	.
Cc1ccc(N2CC(C(=O)N3CCCc4ccccc43)CC2=O)cc1 (stereo not given)	.	96	.	.	.	68
CCN(c1ccccc1)S(=O)(=O)c1cc(C(=O)O)ccc1C	.	.	/	.	.	.
Cc1ccc(CNC(=O)C2CCCN(Cc3cnn(-c4ccccc4)c3-n3cccc3)C2)cc1 (stereo not given)	.	.	/	.	.	.
Cc1ccc(N(CC(=O)N/N=C/c2ccco2)S(=O)(=O)c2ccccc2)cc1	.	.	/	.	.	.
CCN(CC)c1ccc(NC(=O)CSc2nc3ccccc3c(=O)[nH]2)cc1	.	.	.	.	.	.
O=C(COc1ccc(CO)cc1)Nc1ccc(F)cc1	.	.	.	.	.	51.5
O=C1CC(Nc2ccccc2)C(=O)N1Cc1ccccc1 (stereo not given)	.	.	/	.	.	91
Cn1c(=O)c2c(nc(NCCCO)n2C/C=C/c2ccccc2)n(C)c1=O	.	68	.	.	.	90
CN1C(=O)N(C)C2(c3ccccc3)N(C)C(=O)NC12c1ccccc1 (stereo not given)	.	.	.	.	.	.
CC1(C)Cc2c(sc3nc(SCC(=O)NCc4ccco4)n(-c4ccccc4)c(=O)c23)CS1	.	54	.	.	.	.
CCOC(=O)c1sc(=S)n(-c2ccc3c(c2)OCO3)c1N	.	.	.	.	.	64
CCOC(=O)c1cnc(SC)nc1Sc1cc(Cl)ccc1Cl	.	.	/	.	.	.
CC(C)C[C@H](NC(=O)OC(C)(C)C)C(=O)N/N=C/c1ccc2nccnc2c1	.	.	/	.	.	.
CC(C)(C)CNc1cc(N2CCCC2)ccc1[N+](=O)[O-]	.	.	/	.	.	.
COc1ccc(-c2nnc3sc(-c4cccs4)nn23)cc1OC	.	.	.	.	.	.
Cc1cccc(N2CCN(C(=O)c3ccc4nc(-c5ccco5)c(-c5ccco5)nc4c3)CC2C)c1 (stereo not given)	.	52.4	/	.	.	.
O=C1CC(c2ccc(Cl)c(Cl)c2)CC(O)=C1C=NCCN1CCNCC1 (stereo not given)	.	.	.	.	.	.
COC(=O)C(Cc1ccc(O)cc1)NC(=O)c1ccccc1 (stereo not given)	.	.	/	.	.	.
CCC(c1nnnn1CCOC)N1CCN(c2cccc(C(F)(F)F)c2)CC1 (stereo not given)	.	55	.	.	.	69
Cc1ccc(C(=O)NCCn2cc(SCC(=O)N3CCOCC3)c3ccccc32)cc1	.	.	/	.	.	.
Cc1ccc(C(=O)N2CCN3C(=O)c4ccccc4C23c2ccc(Cl)cc2)cc1 (stereo not given)	.	.	/	.	.	86.0
COC(=O)c1sc(OC)cc1OCc1ccc(C)cc1	.	.	/	.	.	52.6
SMILES	E coli WT exp	CYP2C9 inhib	Ecoli tolC	CYP2C19 act	CYP2C9 activ	CYP2C19 inhib
CC1(C)Oc2ccc(C(=O)N3CCCCC3)cc2N(CC(=O)NCc2ccccc2)C1=O	.	.	.	.	.	.
CCOC(=O)C1CCN(C(=O)CN(c2ccc(OC)cc2)S(=O)(=O)c2c(C)nn(C)c2C)CC1	.	.	.	.	.	.
COC(=O)C1(C(=O)OC)NOC2C(=O)N(c3ccc(Cl)cc3Cl)C(=O)C21 (stereo not given)	.	.	/	.	.	.
CCOC(=O)C1CCCN(Cc2ccccc2OCC)C1 (stereo not given)	.	.	.	.	.	.
COc1ccc(OCCSc2nnc(-c3ccc(OC)cc3)n2N)cc1	.	.	/	.	.	.
CCN(N=Nc1cccc([N+](=O)[O-])c1)c1cccc([N+](=O)[O-])c1	.	57.7	/	.	.	.

Compound activity (PubChem)
